Source: PubChem BioAssay
DNA FID counter = fluorescent intercalator displacement, NS3 helicase counter-screen; DNA fluorescent intercalator displacement, fluorescence; inhibition, % at 7.9 µM; actives 0.17% (n = 290,000); in the data active = inhibition above about 37%;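 also: 0% = vehicle and 100% = reference compound; higher means more ethidium bromide displaced from hairpin DNA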
MEKK3 PB1 HTS = raises or lowers MEK5 binding to the human MEKK3 PB1 domain. Q99759. bead-based flow cytometry, Alexa488-MEK5 binding to MEKK3; actives lie on both sides; 0 = blocked by unlabeled MEK5, 100 = vehicle. binding response (% of control), % at 10 µM. actives 1.4% (n = 290,000). AID 1529;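 active = binding response more than 3 SD above or below the average of its plate-row segment, actives on both sides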;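 also: Alexa488 bead fluorescence after subtracting the streptavidin-only scavenger bead signal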
Target sequence (Q99759 whole entry, looked up, the tested form may be a part): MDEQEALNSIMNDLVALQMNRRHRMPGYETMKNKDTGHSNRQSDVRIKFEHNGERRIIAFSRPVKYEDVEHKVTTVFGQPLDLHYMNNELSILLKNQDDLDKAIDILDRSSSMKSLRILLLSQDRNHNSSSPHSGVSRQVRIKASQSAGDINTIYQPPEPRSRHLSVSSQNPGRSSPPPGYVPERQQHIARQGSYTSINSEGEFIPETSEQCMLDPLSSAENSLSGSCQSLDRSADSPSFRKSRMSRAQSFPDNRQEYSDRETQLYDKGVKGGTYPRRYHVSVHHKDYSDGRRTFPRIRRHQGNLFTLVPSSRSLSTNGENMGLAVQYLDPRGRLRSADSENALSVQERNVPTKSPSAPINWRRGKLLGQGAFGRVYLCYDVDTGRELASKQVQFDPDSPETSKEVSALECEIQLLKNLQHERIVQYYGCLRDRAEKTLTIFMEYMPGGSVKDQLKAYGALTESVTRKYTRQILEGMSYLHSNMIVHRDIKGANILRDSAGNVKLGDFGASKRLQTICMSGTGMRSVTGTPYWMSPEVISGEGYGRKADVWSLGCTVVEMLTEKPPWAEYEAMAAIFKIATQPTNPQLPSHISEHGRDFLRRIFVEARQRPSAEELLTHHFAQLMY
HCV NS3 hel inh = blocks Hepatitis C virus NS3 helicase unwinding; NS3 helicase DNA unwinding, Cy5 molecular beacon fluorescence; inhibition, % at 10.9 µM; actives 0.56% (n = 290,000); AID 1800;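 active = inhibition above the mean of all tested compounds plus 3 SD, set per campaign, cut at about 35% in these data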;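 also: 0% = DMSO wells and 100% = thioflavine S control wells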
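Control set: DMSO versus 110 µM thioflavine S; Material: NS3 helicase fragment of HCV; Measured by: Cy5 fluorescence at 0 and 60 min, beacon hairpin quenching; Read-out basis: percent inhibition from t60/t0 fluorescence ratio; Times: reaction time 60 min, 25 °C; Repeats: single replicate; Compound dosing: single dose, 10.9 µM nominal final, DMSO 0.8% final.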
T cruzi inh = T. cruzi replication inhibition; AID 1885; actives 1.4% (n = 300,000); T. cruzi beta-gal in NIH3T3, luminescence, 90 h; inhibition, % (test concentration not listed);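 active = mean inhibition across valid replicates above about 55%, limit read from the data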;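 also: signal also drops with host cell toxicity which is not excluded here; 0% = plate median of DMSO wells and 100% = zero luminescence signal; higher percent means less beta-gal luminescence so fewer parasites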
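Read-out: Parasite load inhibition, % | Test system: Mouse NIH/3T3 fibroblasts infected with β-gal-expressing T. cruzi Tulahuen C4 | Amount: 5,000 cells/well | Medium: DMEM, 2% fetal bovine serum | Signal: GalScreen β-gal luminescence, detergent lysis, 60 min | Timing: 3 h attach, ≥90 h co-culture | Also added: Tulahuen C4 trypomastigotes, 5000/well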
MEKK2wt PB1 HTS = raises or lowers MEK5 binding to wildtype human MEKK2 PB1 domain; AID 1531; bead flow cytometry, Alexa488-MEK5 binding to MEKK2 WT; actives lie on both sides; binding response (% of control), % at 10 µM; actives 1.1% (n = 290,000); in the data active = binding response below about 67% or above about 130%
MEKK2 mut-MEK5 = signal of MEK5 binding to mutant human MEKK2 PB1 domain; bead flow cytometry, Alexa488-MEK5 binding to MEKK2 mutant; percent response, % at 10 µM; actives 0.35% (n = 290,000); AID 1530; in the data active = percent response above about 24%, passing the limit was not always enough
MEKK2wt confirm = raises or lowers MEK5 binding to wildtype human MEKK2, retest | shares compounds with MEKK3 PB1 HTS | bead flow cytometry, Alexa488-MEK5 binding to MEKK2 WT; actives lie on both sides | binding response (% of control), % at 10 µM | actives 2.4% (n = 5,900) | AID 1892; in the data active = binding response below about 16% or above about 210%; inactive = in between
MEKK2mut-MEK5 = signal of MEK5 binding to mutant human MEKK2, retest; shares compounds with MEKK3 PB1 HTS; actives 2% (n = 5,900); percent response, % at 10 µM; bead flow cytometry, Alexa488-MEK5 binding to MEKK2 mutant; AID 1893; in the data active = percent response mostly above about 71%, no sharp cut-off; inactive = mostly below about 38%;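 also: higher means compound restores mutant binding toward wildtype level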
MEKK3 confirm = confirmation of inhibitors of MEK5 binding to human MEKK3 | shares compounds with MEKK3 PB1 HTS | bead flow cytometry, Alexa488-MEK5 binding to MEKK3; stronger effect = lower value | binding response (% of control), % at 10 µM | actives 1.8% (n = 5,900) | AID 1894;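 active = binding response below 72% of control, or above a set upper limit, though filed actives all read lower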;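 also: 100% = DMSO only wells and 0% = binding blocked by excess unlabeled MEK5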
An asterisk follows results filed as active; . = no result given; ! = not active in a repeat; [ ] = another dose, or the depositor's remark. Rows were chosen to be rich in hits. Some 4.1% of all compounds tested hit in one or more screens of this group.

SMILES	DNA FID counter	MEKK3 PB1 HTS	HCV NS3 hel inh	T cruzi inh	MEKK2wt PB1 HTS	MEKK2 mut-MEK5	MEKK2wt confirm	MEKK2mut-MEK5	MEKK3 confirm
CCS(=O)(=O)Nc1cccc(C2=NN(S(=O)(=O)CC)C(c3ccccc3)C2)c1 (stereo not drawn)	-22	92	4	0	142*	355*	98	-11	91
O=C(O)CCCNc1c(C(=O)Nc2ccc(Cl)cc2)cc([N+](=O)[O-])cc1[N+](=O)[O-]	-16	135*	-21	-12	118	11	105	8	107
CCOc1cccc(C(=O)NC(=S)Nc2cccc(C)c2)c1	-3	130*	-1	-6	105	0	100	0	100
N#Cc1nc(-c2ccccc2)oc1NCC1CCCO1 (stereo not drawn)	-6	147*	-3	-7	112	0	92	-8	96
CCCNC(=O)c1ccc(N2CCC3(CC2)CC(c2ccccc2)=NO3)c(NC(=O)c2ccccc2)c1	-34	98	-26	45	91	-9	.	.	.
CCCn1nnc(NC(=O)c2sc3ccccc3c2Cl)n1	-13	74*[inhibitor]	-8	-14	81	-14	104	9	103
CCOP(=O)(c1ccccc1)C(O)c1ccccc1 (stereo not drawn)	1	98	7	4	98	-2	.	.	.
COc1ccc(/C=C/C(=O)N(Cc2cccs2)C2CCS(=O)(=O)C2)cc1 (stereo not drawn)	-29	90	-10	4	97	-10	.	.	.
S=c1nc(-c2ccccc2Br)[nH][nH]1	-4	1.0*[inhibitor]	-3	-39	-2.0*[inhibitor]	-3	97	-3	94
COc1cc2nc(N3CCN(C(=O)C4COc5ccccc5O4)CC3)nc(N)c2cc1OC (stereo not drawn)	3	116	-25	14	150*!	15	146	27	111
N=c1c2c(n(Cc3ccc([N+](=O)[O-])cc3)c3c1CCC3)CCCC2	6	100	2	40	102	3	.	.	.
CC1CCN(S(=O)(=O)c2ccc(NC(=O)CN3CCCC(C)C3)cc2)CC1 (stereo not drawn)	15	15*[inhibitor]	-6	-5	24*[inhibitor]	-22	99	2	100
Cc1ccc(S(=O)(=O)c2nc(N3CCOCC3)sc2Cl)cc1	-16	124*	7	-2	119	7	106	1	110
COc1cc(O)c(C(CC(=O)N2CCCCC2)c2ccc3c(c2)OCO3)c(OC)c1 (stereo not drawn)	.	122	.	-12	140*	4	102	-1	103
COc1ccc(-c2nsc3c(N4CCN(S(=O)(=O)c5ccccc5F)CC4)ncnc23)cc1	3	71*[inhibitor]	9	21	80	-14	101	-5	100
Cc1cc(N/N=C/c2ccccc2)nc(NCc2ccccc2)n1	2	107	-72	35	175*	32	153	31	111
COc1ccc(-c2cc(CCCC(=O)NCCc3ccccc3)no2)cc1	-29	0.0*[inhibitor]	-10	8	-15*[inhibitor]	-26	100	-3	104
COc1ccc2c(c1)C=C(CN1CCN(C(C)C)C(CCO)C1)CO2 (stereo not drawn)	3	109	1	46	114	9	.	.	.
COC(=O)C1=C(C)NC(C)=C(C(=O)O[C@@H]2CCCN(Cc3ccccc3)C2)[C@@H]1c1cccc([N+](=O)[O-])c1	.	111	.	49	145*	10	120	9	106
CCOc1ccccc1NC(=O)NC1CCN(CC(=O)Nc2ccc3c(c2)OCCO3)CC1	9	75*[inhibitor]	1	14	82	-7	101	4	103
Cc1nnc(NCc2n[nH]c(=O)c3ccccc23)c2ccccc12	-9	31*[inhibitor]	1	18	41*[inhibitor]	-6	95	-2	93
Cc1nnc(NC(=O)CSc2nnc(Cc3cccn3C)n2CCc2ccccc2)s1	-40	97	17	-4	102	3	.	.	.
O=C(N[C@@H](c1ccccc1)[C@H](O)c1ccccc1)[C@@H]1CCCN1C(=O)OCc1ccccc1	.	85	.	-6	89	-5	.	.	.
COC(=O)CCCC1=CC2=C(c3ccccc3)C(=O)C(C)(OC(=O)C3CCCC3)C(=O)C2=CN1C1CC1 (stereo not drawn)	.	122	.	-4	155*	1	103	0	102
O=C(NCc1ccc2c(c1)OCO2)c1cccc(C(=O)NCc2ccc3c(c2)OCO3)c1	-23	105	-9	-5	104	5	.	.	.
SMILES	DNA FID counter	MEKK3 PB1 HTS	HCV NS3 hel inh	T cruzi inh	MEKK2wt PB1 HTS	MEKK2 mut-MEK5	MEKK2wt confirm	MEKK2mut-MEK5	MEKK3 confirm
Cc1cccc(/C=N\N=C\c2cccc(C)c2)c1	-4	104	18	-2	99	-4	.	.	.
C=CCNC(=O)c1cc(-c2ccncc2)nc2c(C)cc(C)cc12	-29	106	-2	13	112	10	.	.	.
O=C(CCC(=O)CCN1CCCCC1)CCN1CCCCC1	-1	102	-2	-19	175*	32	136	14	97
Cc1ccc(S(=O)(=O)NCCC(=O)Nc2ccncc2)cc1C	.	.	.	-12	.	.	.	.	.
Cn1c(-c2ccccc2)cnc1SCC(=O)N1CCCc2ccccc21	-30	100	3	12	96	-1	.	.	.
CCN1C(=O)C(CC(=O)Nc2ccc(F)cc2)N(Cc2ccco2)C1=S (stereo not drawn)	-3	104	-1	2	99	3	.	.	.
COc1cccc(OC)c1-c1nn2c(-c3ccco3)nnc2s1	-11	129*	10	10	97	1	95	0	97
COc1ccc(S(=O)(=O)N2CCCC(C(=O)NCc3ccccc3)C2)cc1 (stereo not drawn)	-29	100	31	4	93	-1	.	.	.
Cc1ccc(N=Nc2ccc3ccccc3c2O)cc1	3	100	5	-10	99	2	.	.	.
Cc1nn2c(NCc3ccccn3)c3c(nc2c1-c1ccccc1)CCC3	-4	89	-5	13	92	1	.	.	.
CCN(CC)CC#CCC(O)(c1ccccc1)C1CCCC1 (stereo not drawn)	7	95	-5	59*	46*[inhibitor]	-2	116	4	106
N#C/C(=C\c1cc2ccccc2nc1N1CCOCC1)C(=O)Nc1ccc(N2CCOCC2)cc1	-16	146*	0	-2	106	3	98	1	102
Cc1nn(-c2ccccc2)c(N)c1Sc1cccc([N+](=O)[O-])c1	-4	98	0	38	95	0	.	.	.
